Data set [1] concerns HT-29. Description: Cell cycle arrest in nocodazole pretreated human HT-29 cells assessed as accumulation at M phase at 10 uM after 24 hrs. The class given is functional, cell-based. The method, boiled down:
(§1)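 HT-29 cells stained with propidium iodide; cell-cycle distribution determined by flow cytometry.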

Data set [2] addresses DNA topoisomerase 2-alpha (Homo sapiens, UniProt P11388). Nature of the data set: Inhibition of human topoisomerase 2alpha-mediated relaxation of pBR322 up to 125 uM.
In data set [3] the test system is Nucleic Acid. Nature of the data set: Inhibition of Fenton's reaction mediated DNA strand break in Escherichia coli pBR322 at 0.1 to 1 uM by gel electrophoresis. The class given is nucleic-acid assay. The method, boiled down: (§2)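 pBR322 (0.2 μg) incubated 30 min at room temperature in 13 mM Hepes pH 7.2 with 1 mM H2O2 and 10 μM FeSO4 plus compound. Run on 1% agarose containing 0.1 μg/mL ethidium bromide at 90 V for 60 min. Bands quantified; % supercoiled = 1.4SC/(L+OC+1.4SC)×100.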

In data set [4] the test system is HT-29. Nature of the data set: Cell cycle arrest in nocodazole pretreated human HT-29 cells assessed as accumulation at M phase at 5 uM after 24 hrs. The class given is functional, cell-based. The method, boiled down: as §1
The subject of data set [5] is Nucleic Acid. Description: Inhibition of Fenton's reaction mediated DNA strand break in Escherichia coli pBR322 by gel electrophoresis. The class given is nucleic-acid assay. The method, boiled down: as §2
The subject of data set [6] is Nucleic Acid. Nature of the data set: Inhibition of Fenton's reaction mediated DNA strand break in Escherichia coli pBR322 at 1 to 100 uM by gel electrophoresis. The class given is nucleic-acid assay. The method, boiled down: as §2
The next data set relates to Mus musculus. Description: Toxicity in Kunming mouse bearing mouse S180 cells assessed as change in body weight at 50 mg/kg/day, ip for 2 days (reference value: 18.1 g). The class given is organism-based, CCRF S-180. Also on record: route intraperitoneal. Conditions: in vivo, 48 h.
The next data set has as its system CCRF S-180. Description: Antitumor activity against mouse S180 cells transplanted in Kunming mouse assessed as inhibition of tumor growth at 50 mg/kg/day, iv for 2 days. The class given is functional. The following applies: CCRF S-180, 48 h. The method, boiled down: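 Female Kunming mice, 7 weeks old, 18-22 g, were inoculated sc in the right armpit with S-180 sarcoma. Dosing started the next day: the drug iv, vehicle controls normal saline. After treatment, mice were killed, and solid tumors were excised and weighed. Inhibitory rate (%) = (mean control tumor weight − mean treated tumor weight)/mean control tumor weight × 100.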

Molecules are shown by their SMILES. Active and inactive are the calls of the source. No cut-off for these calls is given here.

DNA topoisomerase 2-alpha, sequence (P11388 whole entry): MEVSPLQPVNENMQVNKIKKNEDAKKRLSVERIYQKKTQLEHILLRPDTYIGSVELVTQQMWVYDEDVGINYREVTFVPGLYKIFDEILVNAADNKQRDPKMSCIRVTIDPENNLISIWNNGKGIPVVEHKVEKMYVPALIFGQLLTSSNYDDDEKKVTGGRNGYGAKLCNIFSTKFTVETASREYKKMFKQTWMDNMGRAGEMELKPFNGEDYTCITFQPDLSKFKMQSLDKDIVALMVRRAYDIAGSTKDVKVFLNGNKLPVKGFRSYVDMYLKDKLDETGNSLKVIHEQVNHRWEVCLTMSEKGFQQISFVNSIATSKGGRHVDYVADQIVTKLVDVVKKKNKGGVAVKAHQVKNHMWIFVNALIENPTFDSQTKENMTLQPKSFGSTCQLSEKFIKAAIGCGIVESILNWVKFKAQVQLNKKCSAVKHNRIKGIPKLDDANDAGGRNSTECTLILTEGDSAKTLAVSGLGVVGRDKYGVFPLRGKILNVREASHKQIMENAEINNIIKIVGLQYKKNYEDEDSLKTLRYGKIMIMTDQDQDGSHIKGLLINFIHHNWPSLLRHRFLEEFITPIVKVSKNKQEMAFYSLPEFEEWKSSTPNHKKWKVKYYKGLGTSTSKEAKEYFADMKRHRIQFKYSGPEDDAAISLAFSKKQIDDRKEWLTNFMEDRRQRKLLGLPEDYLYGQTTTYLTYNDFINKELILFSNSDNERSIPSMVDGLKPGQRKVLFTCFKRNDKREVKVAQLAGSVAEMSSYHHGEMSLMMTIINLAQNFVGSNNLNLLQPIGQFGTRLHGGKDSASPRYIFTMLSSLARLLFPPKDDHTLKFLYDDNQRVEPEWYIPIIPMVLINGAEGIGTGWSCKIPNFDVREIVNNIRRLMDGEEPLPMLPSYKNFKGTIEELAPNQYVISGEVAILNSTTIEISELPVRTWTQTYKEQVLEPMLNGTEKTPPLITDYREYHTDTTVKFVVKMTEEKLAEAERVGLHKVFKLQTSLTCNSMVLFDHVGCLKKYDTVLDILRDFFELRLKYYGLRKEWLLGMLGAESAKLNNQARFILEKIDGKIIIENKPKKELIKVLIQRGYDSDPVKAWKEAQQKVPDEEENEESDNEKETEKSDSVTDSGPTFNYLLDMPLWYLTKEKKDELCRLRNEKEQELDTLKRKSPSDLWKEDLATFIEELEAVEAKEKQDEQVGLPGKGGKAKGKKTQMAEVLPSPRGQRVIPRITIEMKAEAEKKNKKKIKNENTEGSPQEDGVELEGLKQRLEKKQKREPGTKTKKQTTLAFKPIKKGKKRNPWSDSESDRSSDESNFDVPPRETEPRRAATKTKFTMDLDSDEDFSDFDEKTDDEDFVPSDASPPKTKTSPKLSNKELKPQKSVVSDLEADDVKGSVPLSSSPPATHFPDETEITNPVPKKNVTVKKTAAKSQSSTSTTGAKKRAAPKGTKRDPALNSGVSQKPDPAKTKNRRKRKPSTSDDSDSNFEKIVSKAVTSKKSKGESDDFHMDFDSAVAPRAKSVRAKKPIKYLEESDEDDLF

Consider `CC(=O)N(O)CCCCCNC(=O)CCC(=O)N(O)CCCCCNC(=O)CCC(=O)N(O)CCCCCN`, for which the outcome in the data set with HT-29 [1] and in the data set on HT-29 [4] was Active. Moreover, the inhibition result in data set [2] was “inactive”. The inhibition result with Nucleic Acid [3] and with Nucleic Acid [6] was “Active” each time. Also, the inhibition result in the data set with Nucleic Acid [5] was “Dose-dependent effect”.

On to `O=c1[nH]cc(F)c(=O)[nH]1` [FLUOROURACIL], for which, in the data set with Mus musculus, the Activity is listed as 27.5 g. For the same compound, the inhibition in vivo (usually the drop in the measured response relative to a control, in per cent) at 50 mg/kg/day with CCRF S-180 stood at 80.7%.

For the origin of these results see ChEMBL document CHEMBL1157101, “A series of alpha-heterocyclic carboxaldehyde thiosemicarbazones inhibit topoisomerase IIalpha catalytic activity” (J Med Chem, 2010).
